Calls of active or inactive are those of the source. No cut-off for these calls is given here.
Columns and labels:
[1] = target: T1, Arachidonate 5-lipoxygenase-activating protein (Homo sapiens) (UniProt P20292); test: (§1) Inhibition of FLAP in human neutrophils assessed as suppression of A23187-stimulated 5-LO product formation using arachidonic acid as substrate measured as residual activity at 1 uM preincubated for 15 mins followed by A23187/arachidonic acid addition after 10 mins RP-HPLC/UV analysis relative to control
T1 sequence (whole entry): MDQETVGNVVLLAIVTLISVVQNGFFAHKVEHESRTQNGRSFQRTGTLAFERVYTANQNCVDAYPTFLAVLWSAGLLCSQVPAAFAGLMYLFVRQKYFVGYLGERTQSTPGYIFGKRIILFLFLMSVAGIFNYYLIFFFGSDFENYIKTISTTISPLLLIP
Outline: (§2)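 Neutrophils were isolated from human blood by dextran sedimentation, Nycoprep centrifugation and hypotonic lysis of erythrocytes, then resuspended in PGC buffer (PBS pH 7.4, 1 mg/ml glucose, 1 mM CaCl2). Cells were pre-incubated with compound or vehicle (0.1% DMSO) for 15 min at 37 °C, stimulated with 2.5 µM A23187 for 10 min, and stopped with methanol. Internal standard PGB1. 5-LO products (LTB4, its trans isomers, 5-H(P)ETE) were measured by HPLC.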

[2] = target: T1, Arachidonate 5-lipoxygenase-activating protein (Homo sapiens); test: as §1, with “at 10” for “at 1”; outline: as §2
[3] = target: T2, Arachidonate 5-lipoxygenase-activating protein (Homo sapiens, UniProt P20292); test: (§3) Inhibition of FLAP in human neutrophils assessed as suppression of A23187-stimulated 5-LO product formation using arachidonic acid as substrate preincubated for 15 mins followed by A23187/arachidonic acid addition after 10 mins RP-HPLC/UV analysis; outline: as §2
T2 sequence (P20292 whole entry): T1 sequence (whole entry)

[4] = target: T3, Polyunsaturated fatty acid 5-lipoxygenase (Homo sapiens) (UniProt P09917); details: 3 uM
T3 sequence (whole entry): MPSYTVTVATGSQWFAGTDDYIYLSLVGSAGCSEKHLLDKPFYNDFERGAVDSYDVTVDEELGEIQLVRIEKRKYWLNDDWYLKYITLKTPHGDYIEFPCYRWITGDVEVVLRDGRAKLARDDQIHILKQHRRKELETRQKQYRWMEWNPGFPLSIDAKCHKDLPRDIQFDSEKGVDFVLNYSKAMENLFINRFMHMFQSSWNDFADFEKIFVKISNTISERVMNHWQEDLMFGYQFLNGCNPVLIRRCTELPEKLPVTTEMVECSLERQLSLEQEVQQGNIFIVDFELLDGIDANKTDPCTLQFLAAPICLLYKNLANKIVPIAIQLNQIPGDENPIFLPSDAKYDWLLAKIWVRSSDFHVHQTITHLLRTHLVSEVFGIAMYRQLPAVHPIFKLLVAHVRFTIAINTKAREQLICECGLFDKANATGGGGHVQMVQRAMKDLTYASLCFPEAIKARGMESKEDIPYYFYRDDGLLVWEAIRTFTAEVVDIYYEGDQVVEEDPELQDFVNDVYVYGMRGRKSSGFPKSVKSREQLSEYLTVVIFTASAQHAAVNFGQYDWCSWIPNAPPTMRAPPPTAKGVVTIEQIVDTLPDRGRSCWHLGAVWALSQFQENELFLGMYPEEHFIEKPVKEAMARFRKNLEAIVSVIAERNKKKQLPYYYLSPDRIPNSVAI

[5] = target: T1, Arachidonate 5-lipoxygenase-activating protein (Homo sapiens); test: Inhibition of FLAP (unknown origin) expressed in HEK293 cells co-expressing 5-LO assessed as suppression of A23187-stimulated 5-LO product formation at 0.3 uM using arachidonic acid as substrate preincubated for 15 mins followed by A23187/substrate addition by RP-HPLC analysis; type: cell-based
[6] = target: T1, Arachidonate 5-lipoxygenase-activating protein (Homo sapiens); test: as §3; outline: as §2
[7] = target: T1, Arachidonate 5-lipoxygenase-activating protein (Homo sapiens); test: Potency index, ratio of BRP-7 IC50 to compound IC50 for FLAP in human neutrophils
[8] = target: T2, Arachidonate 5-lipoxygenase-activating protein; test: Inhibition of FLAP in human monocytes assessed as suppression of A23187-stimulated 5-LO product formation preincubated for 15 mins followed by A23187 after 10 mins RP-HPLC/UV analysis; type: cell-based
[9] = target: T2, Arachidonate 5-lipoxygenase-activating protein; test: Inhibition of FLAP in human monocytes assessed as suppression of A23187-stimulated 5-LO product formation using 10 uM arachidonic acid as substrate preincubated for 15 mins followed by A23187/arachidonic acid addition after 10 mins by RP-HPLC/UV analysis; type: cell-based
[10] = target: T2, Arachidonate 5-lipoxygenase-activating protein; test: Inhibition of FLAP in human monocytes assessed as suppression of fMLP/LPS-stimulated cys-LT formation preincubated for 15 mins measured after 10 mins by ELISA; type: cell-based

Row | Compound | Activity [1] | Activity [2] | further results
1 | Cc1ccc(COc2ccc3c(c2)nc(C(C)c2ccc(CC(C)C)cc2)n3Cc2ccccc2C(F)(F)F)cc1 (stereo not given) | 92.6% | 90.5% | 
2 | C=CCOc1ccc2c(c1)nc(C(C)c1ccc(CC(C)C)cc1)n2Cc1ccccc1C(F)(F)F (stereo not given) | 7.5% | 0.6% | IC50 [3]: 170 nM
3 | CC(C)Cc1ccc(C(C)c2nc3cc(OCc4ccccc4C#N)ccc3n2Cc2ccccc2C(F)(F)F)cc1 (stereo not given) | 65.2% |  | 
4 | Cc1cccc(COc2ccc3c(c2)nc(C(C)c2ccc(CC(C)C)cc2)n3Cc2ccccc2C(F)(F)F)c1 (stereo not given) | 98.2% |  | 
5 | CC(C)Cc1ccc(C(C)c2nc3cc(OCc4cccc(F)c4)ccc3n2Cc2ccccc2C(F)(F)F)cc1 (stereo not given) | 92% | 85.9% | 
6 | CC(c1cc2ccccc2s1)N(O)C(N)=O (stereo not given) |  |  | inhibition [4]: > 80%
7 | COc1ccc(COc2ccc3c(c2)nc(C(C)c2ccc(CC(C)C)cc2)n3Cc2ccccc2C(F)(F)F)cc1 (stereo not given) | 81.6% | 80.1% | 
8 | CC(C)Cc1ccc(C(C)c2nc3cc(OCc4ccc(C#N)cc4)ccc3n2Cc2ccccc2C(F)(F)F)cc1 (stereo not given) | 71.1% |  | 
9 | CC(C)Cc1ccc(C(C)c2nc3cc(OCc4ccc(C(C)(C)C)cc4)ccc3n2Cc2ccccc2C(F)(F)F)cc1 (stereo not given) | 94.9% | 94% | 
10 | CC(C)Cc1ccc(C(C)c2nc3cc(OCc4ccc(C(F)(F)F)cc4)ccc3n2Cc2ccccc2C(F)(F)F)cc1 (stereo not given) | 91.7% | 94.3% | 
11 | CC(C)Cc1ccc(C(C)c2nc3cc(OCc4ccccc4C#N)ccc3n2Cc2ccccc2Cl)cc1 (stereo not given) | 39.9% | 15.6% | IC50 [3]: 120 nM
12 | CC(C)=CCOc1ccc2c(c1)nc(C(C)c1ccc(CC(C)C)cc1)n2Cc1ccccc1C(F)(F)F (stereo not given) | 60.2% |  | 
13 | CC(C)Cc1ccc(C(C)c2nc3cc(OCc4ccc(Br)cc4)ccc3n2Cc2ccccc2C(F)(F)F)cc1 (stereo not given) | 108% | 94.4% | 
14 | CC(C)Cc1ccc(C(C)c2nc3cc(OCc4ccc(OC(F)(F)F)cc4)ccc3n2Cc2ccccc2C(F)(F)F)cc1 (stereo not given) | 99.9% |  | 
15 | CC(C)c1ccc2c(c1)c(SC(C)(C)C)c(CC(C)(C)C(=O)O)n2Cc1ccc(Cl)cc1 | 2.7% |  | inhibition [5]: Active
16 | CCCCOc1ccc2c(c1)nc(C(C)c1ccc(CC(C)C)cc1)n2Cc1ccccc1C(F)(F)F (stereo not given) | 58.1% |  | 
17 | Cc1ccccc1COc1ccc2c(c1)nc(C(C)c1ccc(CC(C)C)cc1)n2Cc1ccccc1C(F)(F)F (stereo not given) | 97.1% | 89.7% | 
18 | CC(C)Cc1ccc(C(C)c2nc3cc(OCc4ccccc4Cl)ccc3n2Cc2ccccc2C(F)(F)F)cc1 (stereo not given) | 92.2% | 92.2% | 
19 | COC(=O)COc1ccc2c(c1)nc(C(C)c1ccc(CC(C)C)cc1)n2Cc1ccccc1C(F)(F)F (stereo not given) | 1.9% |  | IC50 [3]: 210 nM
20 | CC(C)Cc1ccc(C(C)c2nc3cc(OCc4ccccc4C(F)(F)F)ccc3n2Cc2ccccc2C(F)(F)F)cc1 (stereo not given) | 90.9% |  | 
21 | CC(C)Cc1ccc(C(C)c2nc3cc(C#N)ccc3n2Cc2ccccc2Cl)cc1 (stereo not given) | 0% |  | inhibition [5]: Active; inhibition [6]: Dose-dependent effect; IC50 [3]: 70 nM; Ratio IC50 [7]: 4.4; IC50 [8]: 26 nM; IC50 [9]: 35 nM; IC50 [10]: 12 nM
22 | CC(C)Cc1ccc(C(C)c2nc3cc(OCc4ccccn4)ccc3n2Cc2ccccc2C(F)(F)F)cc1 (stereo not given) | 0% |  | IC50 [3]: 150 nM
23 | CCC#CCOc1ccc2c(c1)nc(C(C)c1ccc(CC(C)C)cc1)n2Cc1ccccc1C(F)(F)F (stereo not given) | 55.6% |  | 
